Screening results (PubChem BioAssay)
In the library only some 2.2% were active in any assay of this set; here they are far more common.
E-selectin induc – induces E-selectin expression in human endothelial cells; activation, % at 7.58 µM; 0.37% of 260,000 active; P16581; HUVEC E-selectin immunofluorescence imaging; normalized: neutral wells 0, TNF-alpha wells 100;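 active = mean E-selectin-positive cell signal at least 10% of the positive control, reached in at least 60% of replicates, without over 20% cell loss; inconclusive = no rule given, readout overlaps actives, possibly toxicity-flagged; inactive = the rest, including those meeting only one limit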
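Test system: HUVEC | Signal: Immunofluorescence imaging | Read-out: Percent E-selectin-positive cells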
DENV2 CPE – inhibitors of DENV2 cytopathic effect; 1.7% of 350,000 active; DENV2-infected cells, cytopathic effect rescue, plate reader; CPE inhibition, % at 9.99 µM; AID 651640; in the data active = CPE inhibition above about 20%, passing the limit was not always enough; inconclusive = no clear call, values can overlap the other calls; tested in BHK-21 cells;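 also: 0% = median of neutral control wells and 100% = median of positive control wells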
C2C12 statin – suppressors of simvastatin-induced myotoxicity in C2C12 myotubes. 0.78% of 330,000 active. ATP luminescence, 48 h; scaled: DMSO 0, geranylgeraniol control 100. rescue of ATP level, % at 7.49 µM;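 active = mean ATP rescue above about 67%, or every replicate alone reaching that limit, limit read from the data, passing the limit was not always enough; inconclusive = no clear call, values can overlap the other calls; inactive = mean under the limit and some replicate under it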;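 also: myotubes were challenged with 10 µM simvastatin during compound exposure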
An asterisk follows results filed as active; ? = inconclusive; nt = not tested or not shown; ! = not active in a repeat.

SMILES | E-selectin induc | DENV2 CPE | C2C12 statin
COc1ccc(S(=O)(=O)Nc2ccc3c(c2)C(=O)N([C@@H](C)CO)C[C@H](C)[C@@H](CN(C)S(=O)(=O)c2ccccc2)OCCCC[C@H](C)O3)cc1 | 0 | -8 | nt
COc1ccc(S(=O)(=O)N(C)C[C@H]2Oc3ccc(NC(=O)c4ccncc4)cc3C(=O)N([C@@H](C)CO)C[C@@H]2C)cc1 | 47* | -7 | -38
CN1CCN(CCN2CCn3c2nc2ccccc23)CC1 | nt | nt | 81*
CNC(=O)c1sc(SC)cc1-c1ccc(Cl)cc1 | nt | nt | 9
C[C@H](CO)N1C[C@H](C)[C@H](CN(C)Cc2ccc(Oc3ccccc3)cc2)Oc2ccc(NS(=O)(=O)c3cccs3)cc2C1=O | 10 | 11 | -19
CCC(=O)Nc1ccc2c(c1)C(=O)N(C)[C@H]1CC[C@@H](CC(=O)NCC3CCCCC3)O[C@@H]1CO2 | 0 | -6 | -10
C[C@@H]1CN([C@@H](C)CO)C(=O)Cc2cc(NC(=O)C3CCCCC3)ccc2O[C@H]1CN(C)Cc1ccc(Oc2ccccc2)cc1 | 0 | 19 | 88*
c1ccc(C[C@H]2CNCCN2CCCCC2CCCCC2)cc1 | 0 | -15 | -7
COc1ccc(CNc2ncnc3cc(OC)c(OC)cc23)cc1 | nt | nt | 111*
Cc1ccc(S(=O)(=O)Nc2cccc3c2O[C@@H](CN(C)Cc2ccc(C(=O)O)cc2)[C@H](C)CN([C@@H](C)CO)C3=O)cc1 | 0 | -6 | -6
COc1ccc2c3c([nH]c2c1)[C@H](CO)N(C(=O)C1CCOCC1)CC31CCN(C)CC1 | 0 | 9 | nt
CC[C@@H]1[C@H]2CCCC(=O)N3CC[C@@H](C[C@@H]1OC(=O)NCc1ccccc1)[C@@H]23 | 0 | -2 | 10
Cc1cccc(-c2ccc([C@H]3[C@@H](CO)N4CCCCN(C(=O)c5cccnc5)C[C@H]34)cc2)c1 | 0 | -12 | nt
C[C@@H]1CN([C@@H](C)CO)C(=O)c2ccccc2-c2ccccc2CO[C@H]1CN(C)C(=O)c1ccncc1 | 0 | -3 | nt
Cc1onc(-c2ccccc2Cl)c1C(=O)Nc1nnc(-c2cccc([N+](=O)[O-])c2)s1 | 0 | 7 | -16
C[C@@H]1CN([C@H](C)CO)S(=O)(=O)c2ccc(C3=CCCCC3)cc2O[C@@H]1CN(C)C(=O)c1ccc(F)cc1 | -1 | -5 | -154
C(=C\c1ccc(C2[C@@H]3CN(Cc4cocn4)C[C@H]2N3)cc1)/c1ccccc1 (some centres undefined) | 0 | 30*! | nt
C/C(=N\OCC(=O)Nc1ccc(OC(F)(F)F)cc1)c1ccc2c(c1)OCCO2 | nt | 108* | 2
Cc1noc(C)c1NC(=O)N(C)C[C@@H]1Oc2c(NC(=O)Nc3ccc(C(F)(F)F)cc3)cccc2C(=O)N([C@@H](C)CO)C[C@@H]1C | nt | 32* | 14
C[C@@H](CSc1ccc(Br)cc1)CN1CC[C@H](NC(=O)OCc2ccccc2)CCC1=O | 0 | 75* | 23
C[C@H](CO)N1C[C@H](C)[C@H](CN(C)C(=O)Nc2ccc3c(c2)OCO3)Oc2c(NS(=O)(=O)c3ccccc3)cccc2C1=O | nt | -5 | -13
COc1ccc(NC(=O)N(C)C[C@H]2OCCCC[C@@H](C)Oc3ccc(NC(=O)Nc4ccc(C(F)(F)F)cc4)cc3C(=O)N([C@H](C)CO)C[C@@H]2C)cc1 | 0 | -2 | -5
OCC[C@@H]1C[C@@H](O)[C@H](O)[C@@]2(CCCO2)O1 | nt | 10 | 7
C[C@H]1CN([C@@H](C)CO)C(=O)c2cc(NC(=O)Nc3ccc4c(c3)OCO4)ccc2O[C@@H]1CN(C)S(=O)(=O)c1ccc(F)cc1 | 50* | 10 | 15
C[C@H](CO)N1C[C@H](C)[C@@H](CN(C)CC2CC2)Oc2cc(-c3ccc(F)cc3)ccc2S1(=O)=O | nt | -5 | -22
SMILES | E-selectin induc | DENV2 CPE | C2C12 statin
C[C@@H]1CN([C@H](C)CO)C(=O)c2cc(NC(=O)CCC(F)(F)F)ccc2O[C@@H]1CN(C)Cc1ccc(C(F)(F)F)cc1 | 52* | 2 | 12
C[C@H](CO)N1C[C@H](C)[C@@H](CN(C)Cc2ccccc2)Oc2ccc(NS(=O)(=O)c3ccc(F)cc3)cc2C1=O | 0 | -5 | 12
O=C(c1ccccc1F)N1C[C@@H]2[C@H](c3ccccc31)[C@H](CO)N2C(=O)c1ccncc1 | 0 | -13 | 15
C[C@@H]1CN([C@H](C)CO)C(=O)c2cc(NS(=O)(=O)c3ccc(F)cc3)ccc2O[C@H]1CN(C)C(=O)NC1CCCCC1 | 0 | 17 | -11
CC(C)CN(CCNC(=O)c1cn(C)c2ccc(S(=O)(=O)N3CCCC3)cc2c1=O)CC(C)C | 0 | 0 | 7
C[C@H]1CN([C@@H](C)CO)C(=O)c2cccc(NC(=O)Nc3ccc4c(c3)OCO4)c2O[C@H]1CN(C)C(=O)NC1CCCCC1 | -11 | -5 | -6
Cc1noc(C)c1NC(=O)Nc1ccc2c(c1)C(=O)N([C@@H](C)CO)C[C@@H](C)[C@@H](CN(C)C(=O)Nc1ccc3c(c1)OCO3)OCCCC[C@@H](C)O2 | 0 | -1 | nt
Fc1ccccc1-c1nc(-c2ccccc2)no1 | nt | nt | -11
C[C@H](CO)N1C[C@H](C)[C@@H](CN(C)S(=O)(=O)c2ccc(Cl)cc2)Oc2ccc(NC(=O)C3CC3)cc2CC1=O | 0 | 30* | -21
C[C@H](CO)N1C[C@H](C)[C@H](CN(C)CC2CCCCC2)Oc2ccc(NC(=O)Nc3ccc4c(c3)OCO4)cc2C1=O | 349* | -15 | -8
O=C(N[C@H]1CC[C@@H](CCNC(=O)C2CCC2)O[C@H]1CO)c1ccncc1 | 0 | -8 | 1
O=S(=O)(c1ccccc1F)N1CCCCN2[C@H](CO)[C@H](c3ccc(-c4ccccc4)cc3)[C@H]2C1 | 0 | 34* | nt
C[C@H](CO)N1C[C@H](C)[C@H](CN(C)S(=O)(=O)c2cn(C)cn2)Oc2ccc(NC(=O)NC3CCCCC3)cc2CC1=O | 5 | 6 | 14
